Legend:
[1] = Rat brain homogenate binding; format: in vitro ADME
[2] = Rat PK IV/PO crossover study; format: in vivo
Outline: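 Male Sprague–Dawley rats with carotid and jugular cannulae (n = 2) were dosed IV at 1.0 mg/kg in 10% EtOH, 50% PEG 400 and 40% saline. For oral dosing, fasted rats received 3 mg/kg by gavage as a microsuspension in 30% Captisol. Carotid blood was sampled from 0.117 to 24 h, and EDTA plasma was analysed by LC/MS/MS. Parameters came from noncompartmental analysis.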

rat M2-M5 = assay: Calcium mobilization selectivity, rat M2-M5; format: cell-based; conditions: Figure 4B
Outline: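 Muscarinic receptor-expressing CHO cells were plated at 20,000 cells/well in medium without G418 the day before. They were loaded with 1.15 μM Fluo-4 AM for 45 min at 37 °C in HBSS with 20 mM HEPES and 2.5 mM probenecid. Test compound (10-point 1:3 series, top final 30 μM) was added for 2.5 min, then EC20 ACh for 1 min. Calcium flux was fitted with a four-parameter logistic curve.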

rats = assay: Contextual fear conditioning, risperidone-induced deficit; format: in vivo, rat; conditions: 10 mg/kg VU0486846 coadministered with 3 mg/kg risperidone
[3] = test system: 68 GPCRs, ion channels, and transporters; assay: Eurofins Lead Profiling panel; format: binding; conditions: @10 μM, 68 targets
P-gp = P-gp (Homo sapiens, UniProt P08183); assay: MDCK P-gp efflux and permeability; format: in vitro ADME
Sequence of P-gp (P08183 whole entry): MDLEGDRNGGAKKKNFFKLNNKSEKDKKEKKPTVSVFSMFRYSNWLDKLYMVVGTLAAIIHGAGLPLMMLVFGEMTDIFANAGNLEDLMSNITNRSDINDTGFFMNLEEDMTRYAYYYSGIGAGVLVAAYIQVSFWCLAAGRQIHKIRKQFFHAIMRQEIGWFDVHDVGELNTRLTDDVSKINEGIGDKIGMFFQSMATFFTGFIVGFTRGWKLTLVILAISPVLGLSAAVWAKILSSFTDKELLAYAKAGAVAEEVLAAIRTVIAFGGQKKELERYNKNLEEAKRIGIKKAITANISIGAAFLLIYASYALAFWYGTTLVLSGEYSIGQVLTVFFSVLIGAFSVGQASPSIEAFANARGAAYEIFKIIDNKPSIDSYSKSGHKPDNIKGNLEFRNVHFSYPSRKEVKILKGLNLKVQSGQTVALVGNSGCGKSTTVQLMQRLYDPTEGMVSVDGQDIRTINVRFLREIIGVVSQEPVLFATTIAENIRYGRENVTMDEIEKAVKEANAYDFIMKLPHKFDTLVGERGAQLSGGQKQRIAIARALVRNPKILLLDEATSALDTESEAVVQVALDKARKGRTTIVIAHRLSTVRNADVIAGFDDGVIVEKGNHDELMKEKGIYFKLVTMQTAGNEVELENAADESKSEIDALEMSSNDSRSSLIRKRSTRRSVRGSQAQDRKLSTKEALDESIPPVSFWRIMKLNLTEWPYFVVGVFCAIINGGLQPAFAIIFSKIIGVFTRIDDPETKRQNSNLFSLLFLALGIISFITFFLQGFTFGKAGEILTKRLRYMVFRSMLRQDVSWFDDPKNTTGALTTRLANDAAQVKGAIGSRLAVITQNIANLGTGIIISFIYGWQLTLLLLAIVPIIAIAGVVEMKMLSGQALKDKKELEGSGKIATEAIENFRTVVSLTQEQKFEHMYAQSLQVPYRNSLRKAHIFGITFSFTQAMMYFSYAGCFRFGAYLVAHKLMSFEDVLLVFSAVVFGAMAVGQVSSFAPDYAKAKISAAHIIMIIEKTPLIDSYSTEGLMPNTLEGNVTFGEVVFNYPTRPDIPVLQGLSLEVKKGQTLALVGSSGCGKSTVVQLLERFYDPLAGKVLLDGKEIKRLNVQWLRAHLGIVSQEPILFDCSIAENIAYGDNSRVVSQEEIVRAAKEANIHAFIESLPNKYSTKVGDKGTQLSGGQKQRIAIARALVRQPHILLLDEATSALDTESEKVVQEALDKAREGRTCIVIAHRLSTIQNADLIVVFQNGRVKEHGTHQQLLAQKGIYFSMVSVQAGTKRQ

cytochrome P450 2D6 = cytochrome P450 2D6 (Homo sapiens, UniProt P10635); assay: CYP450 inhibition in human liver microsomes, 2D6; format: in vitro ADME
Sequence of cytochrome P450 2D6 (P10635 whole entry): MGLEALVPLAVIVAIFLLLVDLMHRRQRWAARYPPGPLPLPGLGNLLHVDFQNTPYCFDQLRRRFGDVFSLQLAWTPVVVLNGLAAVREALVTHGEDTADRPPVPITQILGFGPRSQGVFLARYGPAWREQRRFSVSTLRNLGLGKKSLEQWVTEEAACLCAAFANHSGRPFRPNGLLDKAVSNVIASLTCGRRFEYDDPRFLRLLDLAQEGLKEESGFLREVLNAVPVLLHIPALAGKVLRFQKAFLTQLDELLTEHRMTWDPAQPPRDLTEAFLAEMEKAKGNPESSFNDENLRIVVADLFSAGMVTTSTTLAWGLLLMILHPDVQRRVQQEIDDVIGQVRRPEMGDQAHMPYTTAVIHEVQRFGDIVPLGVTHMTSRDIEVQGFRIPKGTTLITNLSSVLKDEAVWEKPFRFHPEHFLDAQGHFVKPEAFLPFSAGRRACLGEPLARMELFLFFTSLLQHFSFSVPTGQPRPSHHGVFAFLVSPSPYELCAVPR

[4] = test system: layer V medial prefrontal cortex fEPSPs; assay: Extracellular field electrophysiology in layer V prelimbic mPFC slices; parameters: species or system mouse
Outline: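 Coronal prelimbic slices (400 μm) recovered in NMDG-HEPES solution (pH 7.3) for 8–10 min at 32 °C, then were perfused with ACSF at 2 mL/min and 30–32 °C. Layer V fEPSPs were evoked from layers II–III (200 μs, 0.05 Hz) or optically in ChR2-injected mice. Compound alone was bath-applied for 20 min. Alternatively, 10 μM compound was applied for 10 min, then with 3 μM OxoM for 10 min. Slope was measured 46–50 min after washout.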

fraction unbound [1]: 0.03
half-life ([2]; male, Sprague-Dawley, rat, plasma): 1.2 h
Vd ([2]; male, Sprague-Dawley, rat, plasma, intravenous, 1 mg/kg): 1.8 L/kg
clearance ([2]; male, Sprague-Dawley, rat, plasma, iv, 1 mg/kg): 89 mL/min/kg
bioavailability ([2]; male, Sprague-Dawley, rat, plasma, po, 3 mg/kg): 95.9%
human P-gp substrate (P-gp; MDCK): not a human P-gp substrate
Papp (P-gp; human, MDCK): 30 ×10⁻⁶ cm/s
efflux ratio (P-gp; human, MDCK-MDR1): 0.9
IC50 (cytochrome P450 2D6): 29.8 µM
Structure (SMILES): O=C(N[C@H]1CCCC[C@@H]1O)[C@H]1CN(Cc2ccc(-n3cccn3)cc2)c2ccccc2O1 [VU0486846, (2R)-N-[(1S,2S)-2-Hydroxycyclohexyl]-4-[(4-pyrazol-1-ylphenyl)-methyl]-2,3-dihydro-1,4-benzoxazine-2-carboxamide]
Adverse events or cholinergic side effects in PK study ([2]; rat PK study): No adverse events or cholinergic side effects
Activity at rat M2–M5 (selectivity) (rat M2-M5): highly selective
Activity at rat M2–M5 (selectivity) (rat M2-M5; listed as 16): inactive
Conditioned freezing (rats): restored conditioned freezing to vehicle-treated control levels
inhibition at any target in the panel [3]: ≤ 50%
Magnitude of LTD, PAM + CCh vs CCh alone ([4]; 3 μM VU0486846 + 10 μM CCh, electrically evoked, p < 0.05): significant increase in the magnitude of LTD
Change in fEPSP slope, compound alone (agonist activity in PFC) ([4]; 3 μM bath application 20 min, electrically evoked layer V fEPSPs): no significant change
Magnitude of LTD, PAM + OxoM vs OxoM alone ([4]; 10 μM VU0486846 + 3 μM OxoM, optically evoked, p < 0.05): significantly enhanced

Reference: paper PMC6146057 (ACS chemical neuroscience, 2018)
